Data as given in ChEMBL document CHEMBL5030531, “Synthetic Glycolipids as Molecular Vaccine Adjuvants: Mechanism of Action in Human Cells and In Vivo Activity” (J Med Chem, 2021).
Calls of active or inactive are those of the source.

Columns and labels:
[1] = molecular target: Nuclear factor NF-kappa-B complex (Homo sapiens) (UniProt Q00653+P19838+Q04206); test: Activation of NF-kappaB in LPS-stimulated HEK-Blue hTLR4 cells assessed as increase in release of SEAP reporter protein level at 0.1 to 25 uM incubated for 18 hrs by QUANTI-blue assay; assay type: cell-based; conditions: dose 0.1-25 µM
Summary of the method: (§1)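 HEK-Blue hTLR4 cells (HEK293 with CD14, TLR4, MD-2 and NF-κB/AP-1-driven SEAP) in DMEM/10% FBS, seeded overnight (37 °C, 5% CO2), washed, then exposed to compound 0.1–25 μM in fresh medium for 18 h. SEAP in supernatant read with QUANTI-Blue substrate (0.5–4 h, RT) at OD 630 nm. Normalized to 100 ng/mL S. minnesota smooth LPS; mean percentage of three independent experiments.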

HEK-Blue hTLR4 = test: Activation of AP-1 in LPS-stimulated HEK-Blue hTLR4 cells assessed as increase in release of SEAP reporter protein level at 0.1 to 25 uM incubated for 18 hrs by QUANTI-blue assay; assay type: cell-based; conditions: Homo sapiens, dose 0.1-25 µM; summary of the method: as §1
[2] = molecular target: Toll-like receptor 4 (Homo sapiens) (UniProt O00206); test: Antagonist activity at human TLR4 in LPS-stimulated HEK-Blue hTLR4 cells assessed as inhibition of LPS-induced SEAP production at 0.1 to 25 uM incubated for 18 hrs by QUANTI-blue assay; conditions: dose 0.1-25 µM

Measured: Activity

Chain of Nuclear factor NF-kappa-B complex (Homo sapiens) (P19838 whole entry, looked up): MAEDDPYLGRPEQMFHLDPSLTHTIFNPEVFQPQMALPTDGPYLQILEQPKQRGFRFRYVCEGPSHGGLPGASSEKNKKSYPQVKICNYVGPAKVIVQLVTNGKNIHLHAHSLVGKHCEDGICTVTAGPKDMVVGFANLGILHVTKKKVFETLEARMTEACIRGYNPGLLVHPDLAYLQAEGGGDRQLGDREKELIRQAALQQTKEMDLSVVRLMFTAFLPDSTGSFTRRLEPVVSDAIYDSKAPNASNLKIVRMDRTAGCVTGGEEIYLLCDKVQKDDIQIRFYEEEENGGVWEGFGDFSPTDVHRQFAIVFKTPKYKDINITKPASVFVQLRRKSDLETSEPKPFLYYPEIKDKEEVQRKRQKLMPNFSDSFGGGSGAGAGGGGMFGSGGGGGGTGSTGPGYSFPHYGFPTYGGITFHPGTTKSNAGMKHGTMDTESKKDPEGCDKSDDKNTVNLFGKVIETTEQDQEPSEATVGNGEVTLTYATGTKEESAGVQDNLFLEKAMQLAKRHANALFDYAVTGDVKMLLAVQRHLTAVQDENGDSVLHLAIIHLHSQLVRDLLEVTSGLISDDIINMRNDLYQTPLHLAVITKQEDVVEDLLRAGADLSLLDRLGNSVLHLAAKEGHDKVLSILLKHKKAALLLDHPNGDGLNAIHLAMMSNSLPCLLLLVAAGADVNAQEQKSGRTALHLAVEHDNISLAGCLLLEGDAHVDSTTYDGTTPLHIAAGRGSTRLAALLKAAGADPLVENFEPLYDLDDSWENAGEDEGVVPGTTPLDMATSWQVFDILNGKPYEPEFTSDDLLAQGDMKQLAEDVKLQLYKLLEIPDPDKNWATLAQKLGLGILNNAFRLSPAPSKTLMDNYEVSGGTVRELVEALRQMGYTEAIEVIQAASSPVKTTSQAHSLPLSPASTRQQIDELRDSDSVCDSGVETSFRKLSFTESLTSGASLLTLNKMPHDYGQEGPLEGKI
Chain of Nuclear factor NF-kappa-B complex (Homo sapiens) (Q00653 whole entry, looked up): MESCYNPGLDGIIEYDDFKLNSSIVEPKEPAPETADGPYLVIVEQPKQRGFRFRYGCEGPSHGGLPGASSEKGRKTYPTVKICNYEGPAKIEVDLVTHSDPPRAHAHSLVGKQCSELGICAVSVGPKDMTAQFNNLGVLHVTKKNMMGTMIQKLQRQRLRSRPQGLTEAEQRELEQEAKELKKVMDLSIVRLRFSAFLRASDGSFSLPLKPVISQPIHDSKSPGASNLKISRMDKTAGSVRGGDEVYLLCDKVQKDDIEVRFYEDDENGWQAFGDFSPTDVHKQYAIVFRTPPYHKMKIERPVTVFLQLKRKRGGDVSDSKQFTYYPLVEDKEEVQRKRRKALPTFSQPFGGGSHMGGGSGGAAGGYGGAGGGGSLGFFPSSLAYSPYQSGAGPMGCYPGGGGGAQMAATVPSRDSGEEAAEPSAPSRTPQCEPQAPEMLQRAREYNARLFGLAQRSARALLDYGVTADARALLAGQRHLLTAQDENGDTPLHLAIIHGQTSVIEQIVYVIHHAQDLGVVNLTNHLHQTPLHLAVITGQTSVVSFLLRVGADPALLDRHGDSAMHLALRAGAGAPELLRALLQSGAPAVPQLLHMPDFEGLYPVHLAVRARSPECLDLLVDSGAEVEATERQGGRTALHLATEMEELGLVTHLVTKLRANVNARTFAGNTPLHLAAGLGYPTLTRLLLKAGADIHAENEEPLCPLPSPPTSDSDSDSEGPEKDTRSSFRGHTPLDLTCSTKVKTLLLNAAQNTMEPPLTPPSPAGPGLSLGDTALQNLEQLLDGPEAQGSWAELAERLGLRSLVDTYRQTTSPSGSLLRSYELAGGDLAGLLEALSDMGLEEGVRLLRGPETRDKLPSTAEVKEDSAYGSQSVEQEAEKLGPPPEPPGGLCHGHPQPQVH
Chain of Nuclear factor NF-kappa-B complex (Homo sapiens) (Q04206 whole entry, looked up): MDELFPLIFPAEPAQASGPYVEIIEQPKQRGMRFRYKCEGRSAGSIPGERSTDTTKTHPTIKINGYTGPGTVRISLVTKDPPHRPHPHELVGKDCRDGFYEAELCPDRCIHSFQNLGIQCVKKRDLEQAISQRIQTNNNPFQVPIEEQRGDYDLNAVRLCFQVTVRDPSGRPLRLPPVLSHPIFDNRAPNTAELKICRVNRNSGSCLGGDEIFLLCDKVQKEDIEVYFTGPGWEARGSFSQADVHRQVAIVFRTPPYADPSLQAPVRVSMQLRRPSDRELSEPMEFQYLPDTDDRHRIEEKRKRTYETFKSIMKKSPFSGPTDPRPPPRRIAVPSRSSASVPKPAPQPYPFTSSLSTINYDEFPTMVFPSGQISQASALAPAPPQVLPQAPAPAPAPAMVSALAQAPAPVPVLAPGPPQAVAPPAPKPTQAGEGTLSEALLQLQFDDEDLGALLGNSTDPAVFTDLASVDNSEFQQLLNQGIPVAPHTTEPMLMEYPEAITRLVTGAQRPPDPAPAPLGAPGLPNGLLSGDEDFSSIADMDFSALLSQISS
Chain of Toll-like receptor 4 (Homo sapiens) (O00206 whole entry): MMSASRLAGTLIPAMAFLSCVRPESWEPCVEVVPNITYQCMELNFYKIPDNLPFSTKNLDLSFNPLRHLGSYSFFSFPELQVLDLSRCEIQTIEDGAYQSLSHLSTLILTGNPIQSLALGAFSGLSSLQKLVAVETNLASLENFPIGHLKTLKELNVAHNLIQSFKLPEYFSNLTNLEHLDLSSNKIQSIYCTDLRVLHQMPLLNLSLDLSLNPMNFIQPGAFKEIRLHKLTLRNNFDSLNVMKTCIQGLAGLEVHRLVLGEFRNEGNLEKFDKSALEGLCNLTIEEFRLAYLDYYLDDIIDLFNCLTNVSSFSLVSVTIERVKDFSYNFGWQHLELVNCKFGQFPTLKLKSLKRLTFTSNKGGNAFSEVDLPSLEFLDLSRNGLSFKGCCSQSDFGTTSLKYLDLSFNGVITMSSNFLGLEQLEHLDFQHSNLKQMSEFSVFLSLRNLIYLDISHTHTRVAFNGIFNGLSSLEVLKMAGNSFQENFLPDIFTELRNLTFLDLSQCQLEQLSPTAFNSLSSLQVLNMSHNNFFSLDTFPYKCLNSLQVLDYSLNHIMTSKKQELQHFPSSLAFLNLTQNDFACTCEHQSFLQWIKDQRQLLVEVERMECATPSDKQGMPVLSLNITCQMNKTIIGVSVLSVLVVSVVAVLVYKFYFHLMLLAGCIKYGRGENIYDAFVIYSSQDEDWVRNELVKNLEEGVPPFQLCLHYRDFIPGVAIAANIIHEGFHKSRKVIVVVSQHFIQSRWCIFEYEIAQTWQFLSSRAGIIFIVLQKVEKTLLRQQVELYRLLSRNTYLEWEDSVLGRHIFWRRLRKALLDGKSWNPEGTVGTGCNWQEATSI

CCCCCCCCCCCCCC(=O)N[C@H]1[C@@H](OP(=O)(O)O)O[C@H](COP(=O)(O)O)[C@@H](OC(=O)CCCCCCCCCCCCC)[C@@H]1OC(=O)CCCCCCCCCCCCC
inactive: all assays above
